From ChEMBL document CHEMBL4138312 (J Med Chem, 2018) come the findings set out here.

Bounds are passed on as bounds.

Data set [1] relates to A549. Description: Antiproliferative activity against human A549 cells after 48 hrs by Alamar Blue based assay. Format: functional. The settings on record: A549, 48 h. An outline of the steps:
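Antiproliferation assay in A549 cells, reported as GI50.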
A general note: Alamar Blue is a resazurin reagent that responds to reducing activity.

Data set [2] has as its system Mus musculus. Description: Time above EC50 for inhibition of JAK1 in CD1 mouse at 50 mg/kg, po administered via gavage. The settings on record: in vivo.
Data set [3] addresses T1, NUAK family SNF1-like kinase 1 (Homo sapiens) (UniProt O60285).
T1 sequence (whole entry): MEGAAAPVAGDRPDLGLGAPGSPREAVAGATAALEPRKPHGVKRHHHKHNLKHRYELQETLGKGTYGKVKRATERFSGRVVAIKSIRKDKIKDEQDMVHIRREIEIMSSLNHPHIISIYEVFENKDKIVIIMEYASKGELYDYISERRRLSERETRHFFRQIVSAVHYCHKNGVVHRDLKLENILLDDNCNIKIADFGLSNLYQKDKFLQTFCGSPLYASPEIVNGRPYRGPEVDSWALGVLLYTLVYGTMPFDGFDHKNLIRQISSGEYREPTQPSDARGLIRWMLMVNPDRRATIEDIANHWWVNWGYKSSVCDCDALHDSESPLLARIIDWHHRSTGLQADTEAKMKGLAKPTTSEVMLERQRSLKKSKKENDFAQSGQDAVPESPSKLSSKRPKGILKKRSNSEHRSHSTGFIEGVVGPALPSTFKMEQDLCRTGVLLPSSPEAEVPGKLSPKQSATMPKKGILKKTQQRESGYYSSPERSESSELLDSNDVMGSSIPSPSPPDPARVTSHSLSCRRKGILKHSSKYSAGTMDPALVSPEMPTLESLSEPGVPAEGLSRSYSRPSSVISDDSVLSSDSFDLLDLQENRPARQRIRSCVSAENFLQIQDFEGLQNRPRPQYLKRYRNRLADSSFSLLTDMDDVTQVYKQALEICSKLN
Description: Inhibition of recombinant human full length His-tagged NUAK1 expressed in baculovirus at 1 uM. A digest of the protocol:
(§1)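 Kinase panel of 386 kinases, each screened at a single concentration of 1 μM.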

The target of data set [4] is T2, Tyrosine-protein kinase JAK3 (Homo sapiens, UniProt P52333).
T2 sequence (P52333 whole entry): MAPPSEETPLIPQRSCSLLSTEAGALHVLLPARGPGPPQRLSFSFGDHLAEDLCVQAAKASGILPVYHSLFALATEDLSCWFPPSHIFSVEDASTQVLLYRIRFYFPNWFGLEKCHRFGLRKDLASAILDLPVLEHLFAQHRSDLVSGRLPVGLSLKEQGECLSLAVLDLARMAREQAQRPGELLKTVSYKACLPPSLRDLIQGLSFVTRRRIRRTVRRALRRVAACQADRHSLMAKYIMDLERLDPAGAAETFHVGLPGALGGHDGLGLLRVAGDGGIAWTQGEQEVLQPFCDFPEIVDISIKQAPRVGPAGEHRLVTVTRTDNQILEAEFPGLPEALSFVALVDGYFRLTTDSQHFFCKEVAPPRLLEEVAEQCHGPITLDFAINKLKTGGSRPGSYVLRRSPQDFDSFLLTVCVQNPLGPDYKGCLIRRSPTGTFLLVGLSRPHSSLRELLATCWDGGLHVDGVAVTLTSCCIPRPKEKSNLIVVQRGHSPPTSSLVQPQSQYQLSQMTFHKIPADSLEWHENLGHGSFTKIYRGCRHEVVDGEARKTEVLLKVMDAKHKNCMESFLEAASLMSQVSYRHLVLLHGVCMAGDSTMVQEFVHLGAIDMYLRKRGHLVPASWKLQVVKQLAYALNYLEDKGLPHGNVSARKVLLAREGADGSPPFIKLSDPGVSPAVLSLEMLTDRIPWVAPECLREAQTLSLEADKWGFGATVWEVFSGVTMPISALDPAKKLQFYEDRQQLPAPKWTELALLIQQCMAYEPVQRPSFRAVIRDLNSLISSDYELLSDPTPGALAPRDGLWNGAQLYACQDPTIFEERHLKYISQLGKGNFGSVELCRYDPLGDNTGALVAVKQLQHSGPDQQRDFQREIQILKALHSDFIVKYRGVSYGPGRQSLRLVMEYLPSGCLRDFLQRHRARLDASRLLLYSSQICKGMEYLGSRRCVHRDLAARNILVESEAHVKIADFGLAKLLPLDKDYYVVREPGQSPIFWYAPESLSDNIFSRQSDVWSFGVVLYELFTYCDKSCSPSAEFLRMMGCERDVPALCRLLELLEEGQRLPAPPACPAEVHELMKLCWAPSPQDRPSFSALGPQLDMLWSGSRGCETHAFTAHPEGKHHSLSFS
Nature of the data set: Inhibition of recombinant human JAK3 (781 to 1124 residues) expressed in insect cells using 5FAM-GEEPLYWSFPAKKK-NH2 as substrate after 10 mins by caliper assay. An outline of the steps:
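Biochemical kinase inhibition IC50 measured at 5 mM ATP. Values are the geometric mean of at least two independent experiments.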

Data set [5] has as its target T3, Tyrosine-protein kinase JAK3 (Homo sapiens) (UniProt P52333).
T3 sequence (whole entry): T2 sequence (P52333 whole entry)
Nature of the data set: Inhibition of recombinant human GST-tagged JAK3 (781 to 1124 residues) expressed in baculovirus at 1 uM. An outline of the steps: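 Single-concentration screen at 1 μM across a panel of 386 kinases to profile broad kinase selectivity.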

Data set [6] addresses Tyrosine-protein kinase JAK1 (Homo sapiens, UniProt P23458). Nature of the data set: Inhibition of JAK1 in human NCI-H1975 cells assessed as reduction in STAT3 phosphorylation after 1 hr by ELISA. Format: cell-based. An outline of the steps:
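Cellular mode-of-action assay in NCI-H1975 cells, read as inhibition of STAT3 phosphorylation. EC50 was derived.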
Background: An ELISA detects its analyte on a solid surface through an enzyme-linked reagent.

A short description of data set [7]: Protein binding in CD1 mouse plasma assessed as unbound fraction. Format: ADME, cell-free.
Data set [8] can be described thus: AUC in CD1 mouse at 10 mg/kg, po by LC/MS/MS analysis. Format: ADME, organism-based. The following applies: in vivo. A digest of the protocol: (§2)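 Mouse pharmacokinetics after oral dosing at 10 or 50 mg/kg. The 10 mg/kg dose was given in 10% HPbCD + 5% dextrose in WFI at pH 4. The 50 mg/kg dose was given in 5% SBECD in WFI at pH 2. Plasma exposure (AUC), half-life and oral bioavailability were derived.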

The target of data set [9] is Leucine-rich repeat serine/threonine-protein kinase 2 (Homo sapiens) (UniProt Q5S007). Description: Inhibition of recombinant human full length GST-tagged catalytic LRRK2 expressed in baculovirus at 1 uM. A digest of the protocol: as §1
Data set [10] in a line: Clearance in CD1 mouse at 3 mg/kg, iv by LC/MS/MS analysis. Type of data set: ADME, organism-based. The following applies: in vivo. A digest of the protocol:
(§3)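 Mouse pharmacokinetics after a single iv dose of 3 mg/kg in 10% HPbCD + 5% dextrose in WFI at pH 4. Plasma clearance, half-life and steady-state volume of distribution were derived.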

A short description of data set [11]: Volume of distribution at steady state in CD1 mouse at 3 mg/kg, iv by LC/MS/MS analysis. Format: ADME, organism-based. The settings on record: in vivo, read-out: Vdss. An outline of the steps: as §3
Data set [12] can be described thus: AUC in CD1 mouse at 50 mg/kg, po administered via gavage by LC/MS/MS analysis. Type of data set: ADME, organism-based. The settings on record: in vivo. A digest of the protocol: as §2
Data set [13] is described as follows: Half life in CD1 mouse at 50 mg/kg, po administered via gavage by LC/MS/MS analysis. Format: ADME, organism-based. The following applies: in vivo. An outline of the steps:
as §2

What is called GI50 is the concentration giving 50% growth inhibition. A low value points to more potent growth inhibition. Broadly, the inhibition is the relative decrease from the control value, in per cent. A word on the IC50: it is the concentration at which inhibition is half-maximal. Broadly, the EC50 is the concentration giving half of the maximal effect. As usually defined, the fraction unbound is the share of the substance not bound to proteins or other matrix. In general, AUC refers to concentration integrated over time. As usually defined, the clearance is the rate of elimination divided by the concentration. Lower therefore signals a low capacity for elimination. By half-life is commonly meant the time needed for the level to fall by half in the phase considered. A low value points to fast loss.

Leucine-rich repeat serine/threonine-protein kinase 2 (Homo sapiens), sequence (Q5S007 whole entry): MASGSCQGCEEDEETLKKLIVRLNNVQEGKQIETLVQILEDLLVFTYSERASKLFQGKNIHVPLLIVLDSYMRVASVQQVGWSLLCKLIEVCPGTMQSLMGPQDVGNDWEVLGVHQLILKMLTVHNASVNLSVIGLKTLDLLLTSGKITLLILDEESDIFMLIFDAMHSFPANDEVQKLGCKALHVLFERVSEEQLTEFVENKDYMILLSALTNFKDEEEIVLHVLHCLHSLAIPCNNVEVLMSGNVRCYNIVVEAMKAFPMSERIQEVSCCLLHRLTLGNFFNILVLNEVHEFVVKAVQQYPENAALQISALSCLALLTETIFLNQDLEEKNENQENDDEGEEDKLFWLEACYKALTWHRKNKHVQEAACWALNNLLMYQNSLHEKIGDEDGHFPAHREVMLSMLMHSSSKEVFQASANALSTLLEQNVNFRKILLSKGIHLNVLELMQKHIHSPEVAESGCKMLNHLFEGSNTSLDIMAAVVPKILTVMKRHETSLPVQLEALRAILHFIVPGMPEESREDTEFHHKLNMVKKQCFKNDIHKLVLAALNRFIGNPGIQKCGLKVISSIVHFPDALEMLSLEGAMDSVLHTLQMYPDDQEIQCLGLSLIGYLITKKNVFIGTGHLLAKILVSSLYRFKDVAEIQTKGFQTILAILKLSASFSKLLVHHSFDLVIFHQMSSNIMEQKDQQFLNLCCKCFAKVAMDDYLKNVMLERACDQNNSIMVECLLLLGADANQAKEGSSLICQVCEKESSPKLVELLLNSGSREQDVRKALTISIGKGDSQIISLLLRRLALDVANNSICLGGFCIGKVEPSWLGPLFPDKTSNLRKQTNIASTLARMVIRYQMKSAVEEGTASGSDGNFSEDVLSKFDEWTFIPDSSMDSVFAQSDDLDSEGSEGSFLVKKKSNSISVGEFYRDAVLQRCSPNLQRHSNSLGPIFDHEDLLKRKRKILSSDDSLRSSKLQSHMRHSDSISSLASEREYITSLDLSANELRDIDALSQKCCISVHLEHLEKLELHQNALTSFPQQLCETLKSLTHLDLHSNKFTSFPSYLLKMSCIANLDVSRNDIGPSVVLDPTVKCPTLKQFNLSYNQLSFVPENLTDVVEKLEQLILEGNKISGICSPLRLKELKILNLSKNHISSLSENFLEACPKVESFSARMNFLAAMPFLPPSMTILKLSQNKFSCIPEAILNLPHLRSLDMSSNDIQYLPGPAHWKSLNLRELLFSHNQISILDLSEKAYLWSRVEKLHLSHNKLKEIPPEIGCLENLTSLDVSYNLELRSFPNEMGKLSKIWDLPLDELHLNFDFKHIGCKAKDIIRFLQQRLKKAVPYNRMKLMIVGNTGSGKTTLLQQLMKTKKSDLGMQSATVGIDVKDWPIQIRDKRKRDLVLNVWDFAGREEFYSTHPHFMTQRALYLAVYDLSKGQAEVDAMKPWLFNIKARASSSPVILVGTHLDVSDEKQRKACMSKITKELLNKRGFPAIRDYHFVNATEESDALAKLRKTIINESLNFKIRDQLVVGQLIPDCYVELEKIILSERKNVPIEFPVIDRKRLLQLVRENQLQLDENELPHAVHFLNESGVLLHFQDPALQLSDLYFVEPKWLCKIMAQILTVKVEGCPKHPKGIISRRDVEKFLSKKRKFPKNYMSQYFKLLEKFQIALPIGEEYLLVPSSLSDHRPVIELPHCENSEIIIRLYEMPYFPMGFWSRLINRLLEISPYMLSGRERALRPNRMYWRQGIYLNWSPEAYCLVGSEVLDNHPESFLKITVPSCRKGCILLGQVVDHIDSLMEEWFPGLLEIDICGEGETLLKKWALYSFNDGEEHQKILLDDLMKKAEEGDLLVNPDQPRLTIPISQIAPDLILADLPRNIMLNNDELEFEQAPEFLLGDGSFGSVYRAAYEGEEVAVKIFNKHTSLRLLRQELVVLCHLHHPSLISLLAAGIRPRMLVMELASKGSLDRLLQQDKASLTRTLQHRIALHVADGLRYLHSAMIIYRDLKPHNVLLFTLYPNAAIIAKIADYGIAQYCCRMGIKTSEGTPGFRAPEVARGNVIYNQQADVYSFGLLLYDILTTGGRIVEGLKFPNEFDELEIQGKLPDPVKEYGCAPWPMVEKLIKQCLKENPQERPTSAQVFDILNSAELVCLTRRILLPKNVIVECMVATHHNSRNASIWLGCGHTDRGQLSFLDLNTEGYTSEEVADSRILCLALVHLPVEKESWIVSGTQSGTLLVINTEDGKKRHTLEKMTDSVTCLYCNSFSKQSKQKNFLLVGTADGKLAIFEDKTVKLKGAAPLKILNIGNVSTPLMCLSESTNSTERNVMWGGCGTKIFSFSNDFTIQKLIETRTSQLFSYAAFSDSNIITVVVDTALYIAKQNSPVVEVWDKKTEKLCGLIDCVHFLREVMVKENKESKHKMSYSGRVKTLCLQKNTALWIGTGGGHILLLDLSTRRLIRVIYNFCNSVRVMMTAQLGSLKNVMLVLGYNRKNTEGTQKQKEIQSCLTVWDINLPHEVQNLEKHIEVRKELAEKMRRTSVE
Tyrosine-protein kinase JAK1, sequence (P23458 whole entry): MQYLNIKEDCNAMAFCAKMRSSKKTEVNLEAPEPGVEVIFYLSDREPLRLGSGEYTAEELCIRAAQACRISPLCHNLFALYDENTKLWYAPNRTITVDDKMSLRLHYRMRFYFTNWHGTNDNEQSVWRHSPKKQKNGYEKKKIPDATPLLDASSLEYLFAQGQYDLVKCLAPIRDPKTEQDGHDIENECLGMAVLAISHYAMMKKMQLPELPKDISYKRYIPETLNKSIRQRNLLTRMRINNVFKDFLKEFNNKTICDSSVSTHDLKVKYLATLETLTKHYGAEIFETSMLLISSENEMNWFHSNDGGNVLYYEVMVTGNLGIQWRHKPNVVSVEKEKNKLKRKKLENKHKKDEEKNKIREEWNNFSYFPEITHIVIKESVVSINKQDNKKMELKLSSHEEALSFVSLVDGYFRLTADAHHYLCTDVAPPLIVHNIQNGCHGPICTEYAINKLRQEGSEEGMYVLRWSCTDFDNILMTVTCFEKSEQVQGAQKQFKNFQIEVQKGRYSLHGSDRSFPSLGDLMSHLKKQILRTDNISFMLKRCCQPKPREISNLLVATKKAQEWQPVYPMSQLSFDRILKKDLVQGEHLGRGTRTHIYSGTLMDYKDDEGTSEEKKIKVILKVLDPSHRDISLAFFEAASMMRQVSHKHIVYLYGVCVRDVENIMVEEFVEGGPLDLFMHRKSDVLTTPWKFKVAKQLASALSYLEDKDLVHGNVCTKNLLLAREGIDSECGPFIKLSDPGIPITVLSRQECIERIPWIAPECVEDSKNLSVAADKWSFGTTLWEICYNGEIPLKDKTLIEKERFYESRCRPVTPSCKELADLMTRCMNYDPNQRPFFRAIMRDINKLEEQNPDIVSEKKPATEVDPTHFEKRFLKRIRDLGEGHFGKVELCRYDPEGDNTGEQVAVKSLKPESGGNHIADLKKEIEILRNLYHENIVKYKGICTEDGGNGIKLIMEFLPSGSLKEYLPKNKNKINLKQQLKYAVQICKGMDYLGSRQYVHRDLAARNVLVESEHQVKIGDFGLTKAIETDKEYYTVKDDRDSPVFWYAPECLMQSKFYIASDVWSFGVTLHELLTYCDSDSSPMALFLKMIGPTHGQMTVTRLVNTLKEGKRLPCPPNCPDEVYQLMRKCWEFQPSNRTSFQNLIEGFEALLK

`CC[C@@H](C)Nc1nc(Nc2cc(N3C[C@@H]4C[C@H]3CN4C)cnc2F)ncc1C` yielded a GI50 in data set [1] of more than 10 µM. Moreover, in [2], the Time amounted to 12 h. Besides, the inhibition was found to be 71% in data set [3], 46% in data set [5] and 71% in [9]. Besides, the half-maximal inhibitory concentration (IC50) in data set [4] was more than 30 µM. Further, the EC50 in data set [6] stood at 0.03 µM. The free fraction (fraction unbound) in [7] was found to be 0.15. In addition, the AUC in data set [8] is 2.65 µM·h; in data set [12], 18.9 µM·h. This molecule displayed a clearance in data set [10] of 68.7 mL/min/kg. Further, the Vd in data set [11] worked out at 10.3 L/kg. In addition, the half-life in [13] was 5.3 h.
